For four compounds, MIC results are on record in ChEMBL document CHEMBL1275589, “Molecular epidemiology, sequence types, and plasmid analyses of KPC-producing Klebsiella pneumoniae strains in Israel” (2010).

The subject of assay [1] is Klebsiella pneumoniae. Description: Antimicrobial activity against carbapenem-resistant KPC-2 producing Klebsiella pneumoniae 531 transformant by agar dilution method. In kind it is functional.
In assay [2] the test system is Klebsiella pneumoniae. Put plainly: Antimicrobial activity against carbapenem-resistant KPC-2 producing Klebsiella pneumoniae 365 transformant by agar dilution method. In kind it is functional. On the technique in general: In agar dilution, organisms are placed on agar that contains the substance at set levels.
In assay [3] the test system is Klebsiella pneumoniae. Put plainly: Antimicrobial activity against carbapenem-resistant KPC-2 producing Klebsiella pneumoniae 526 transformant by agar dilution method. Format: functional.
Assay [4] relates to Klebsiella pneumoniae. Description: Antimicrobial activity against carbapenem-resistant KPC-2 producing Klebsiella pneumoniae 523 ST 340 expressing beta-lactamase TEM-1, SHV-11 and OXA-2 by agar dilution method. Format: functional.
For assay [5], the system named is Klebsiella pneumoniae. Description: Antimicrobial activity against carbapenem-resistant KPC-2 producing Klebsiella pneumoniae 475 ST 277 expressing beta-lactamase SHV-27, CTX-M-15 and OXA-4 by agar dilution method. In kind it is functional.
The test system of assay [6] is Klebsiella pneumoniae. Description: Antimicrobial activity against carbapenem-resistant KPC-2 producing Klebsiella pneumoniae 525 transformant by agar dilution method. In kind it is functional.
Assay [7] deals with Klebsiella pneumoniae. Description: Antimicrobial activity against carbapenem-resistant KPC-2 producing Klebsiella pneumoniae 475 transformant by agar dilution method. In kind it is functional.
The subject of assay [8] is Klebsiella pneumoniae. Put plainly: Antimicrobial activity against carbapenem-resistant KPC-2 producing Klebsiella pneumoniae 469 ST 277 expressing beta-lactamase SHV-27, CTX-M-15 and OXA-4 by agar dilution method. Format: functional.
The test system of assay [9] is Klebsiella pneumoniae. Description: Antimicrobial activity against carbapenem-resistant KPC-2 producing Klebsiella pneumoniae 525 ST 376 expressing beta-lactamase SHV-1 by agar dilution method. Format: functional.
Assay [10] concerns Klebsiella pneumoniae. Put plainly: Antimicrobial activity against KPC-3 producing Klebsiella pneumoniae 549 ST 327 expressing beta-lactamase TEM-1 and CTX-M-2 by agar dilution method. In kind it is functional.
The subject of assay [11] is Klebsiella pneumoniae. Description: Antimicrobial activity against carbapenem-resistant KPC-2 producing Klebsiella pneumoniae 469 transformant by agar dilution method. Format: functional.
The subject of assay [12] is Klebsiella pneumoniae. Description: Antimicrobial activity against KPC-3 producing Klebsiella pneumoniae 557 transformant by agar dilution method. In kind it is functional.
The test system of assay [13] is Klebsiella pneumoniae. Description: Antimicrobial activity against carbapenem-resistant KPC-2 producing Klebsiella pneumoniae 523 transformant by agar dilution method. In kind it is functional.
Assay [14] has as its system Klebsiella pneumoniae. Put plainly: Antimicrobial activity against KPC-3 producing Klebsiella pneumoniae 557 ST 258 expressing beta-lactamase TEM-1 by agar dilution method.
Assay [15] concerns Escherichia coli. Description: Antimicrobial activity against Escherichia coli Genehogs by agar dilution method. In kind it is functional. Summed up: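 Carbapenem MICs by agar dilution, interpreted per CLSI. FDA Enterobacteriaceae breakpoints applied: susceptible ≤2 μg/ml, intermediate 4 μg/ml, resistant ≥8 μg/ml. Transformants were made in recipient E. coli GeneHogs with purified plasmid DNA.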

In assay [16] the test system is Klebsiella pneumoniae. Put plainly: Antimicrobial activity against carbapenem-resistant KPC-2 producing Klebsiella pneumoniae 365 ST 376 expressing beta-lactamase SHV-1, CTX-M-15 and OXA-4 by agar dilution method.
In assay [17] the test system is Klebsiella pneumoniae. Description: Antimicrobial activity against carbapenem-resistant KPC-2 producing Klebsiella pneumoniae 588 ST 340 expressing beta-lactamase TEM-1 and SHV-11 by agar dilution method. Format: functional.
The subject of assay [18] is Klebsiella pneumoniae. Put plainly: Antimicrobial activity against carbapenem-resistant KPC-2 producing Klebsiella pneumoniae 526 ST 376 expressing beta-lactamase SHV-1 by agar dilution method. Format: functional.
Assay [19] concerns Klebsiella pneumoniae. Put plainly: Antimicrobial activity against KPC-3 producing Klebsiella pneumoniae 549 transformant by agar dilution method. In kind it is functional.
For assay [20], the system named is Klebsiella pneumoniae. Put plainly: Antimicrobial activity against carbapenem-resistant KPC-2 producing Klebsiella pneumoniae 531 ST 376 expressing beta-lactamase SHV-1 by agar dilution method. In kind it is functional.
In assay [21] the test system is Klebsiella pneumoniae. Put plainly: Antimicrobial activity against carbapenem-resistant KPC-2 producing Klebsiella pneumoniae 588 transformant by agar dilution method. In kind it is functional.

In brackets after ≈: the same amount, converted by molar mass.

As to `CC(C)(O/N=C(\C(=O)N[C@@H]1C(=O)N2C(C(=O)[O-])=C(C[n+]3ccccc3)CS[C@H]12)c1csc(N)n1)C(=O)O` [CEFTAZIDIME], the minimum inhibitory concentration (MIC) in assay [1], in assay [2], in assay [3], in assay [4], in [5] and in [6] was 16 µg/mL (≈ 29.3 µM) in each case. For the same compound, the MIC is 16 µg/mL (≈ 29.3 µM) in [7]; above 64 µg/mL in assay [8]; above 64 µg/mL in [9]; 16 µg/mL (≈ 29.3 µM) in assay [10]; above 64 µg/mL in assay [11]; above 64 µg/mL in assay [12]. In addition, the minimum inhibitory concentration (MIC) is 16 µg/mL (≈ 29.3 µM) in assay [13]; above 64 µg/mL in assay [14]; below 1 µg/mL in assay [15]; above 64 µg/mL in assay [16]; 16 µg/mL (≈ 29.3 µM) in assay [17]; above 64 µg/mL in [18]. The MIC is above 64 µg/mL in assay [19], above 64 µg/mL in assay [20] and 16 µg/mL (≈ 29.3 µM) in assay [21].
Take `C[C@@H](O)[C@H]1C(=O)N2C(C(=O)O)=C(SCCNC=N)C[C@H]12` [IMIPENEM ANHYDROUS]: the MIC in assay [1] is 4 µg/mL (≈ 13.4 µM); in [2], 8 µg/mL (≈ 26.7 µM); in assay [3], 8 µg/mL (≈ 26.7 µM); in [4], 32 µg/mL (≈ 107 µM); in assay [5] it was 32 µg/mL (≈ 107 µM); in [6] it was 4 µg/mL (≈ 13.4 µM). In addition, the MIC in assay [7] worked out at 8 µg/mL (≈ 26.7 µM); in assay [8] it was 32 µg/mL (≈ 107 µM); in [9], 32 µg/mL (≈ 107 µM); in assay [10] it was 0.75 µg/mL (≈ 2.51 µM); in [11], 8 µg/mL (≈ 26.7 µM); in assay [12] it was 4 µg/mL (≈ 13.4 µM). For the same compound, the MIC in assay [13] worked out at 8 µg/mL (≈ 26.7 µM); in assay [14], 128 µg/mL (≈ 428 µM); in assay [15] it was 0.094 µg/mL (≈ 0.314 µM); in assay [16] it was 32 µg/mL (≈ 107 µM); in [17], 32 µg/mL (≈ 107 µM); in [18], 32 µg/mL (≈ 107 µM). For the same compound, the results for the MIC in [19], in [20] and in assay [21] were 4 µg/mL (≈ 13.4 µM), 32 µg/mL (≈ 107 µM) and 8 µg/mL (≈ 26.7 µM), respectively.
Regarding `C[C@@H](O)[C@H]1C(=O)N2C(C(=O)O)=C(S[C@@H]3CN[C@H](C(=O)N(C)C)C3)[C@H](C)[C@H]12` [MEROPENEM], the MIC is 4 µg/mL (≈ 10.4 µM) in [1]; 4 µg/mL (≈ 10.4 µM) in [2]; 4 µg/mL (≈ 10.4 µM) in assay [3]; 32 µg/mL (≈ 83.4 µM) in assay [4]; 64 µg/mL (≈ 167 µM) in assay [5]; 4 µg/mL (≈ 10.4 µM) in assay [6]. Further, the MIC in assay [7] turned out to be 4 µg/mL (≈ 10.4 µM); in assay [8], 32 µg/mL (≈ 83.4 µM); in assay [9] it was 64 µg/mL (≈ 167 µM); in assay [10], 8 µg/mL (≈ 20.9 µM); in assay [11] it was 4 µg/mL (≈ 10.4 µM); in assay [12], 4 µg/mL (≈ 10.4 µM). The MIC stood at 4 µg/mL (≈ 10.4 µM) in [13]; 128 µg/mL (≈ 334 µM) in assay [14]; 0.012 µg/mL (≈ 0.0313 µM) in [15]; 64 µg/mL (≈ 167 µM) in assay [16]; 64 µg/mL (≈ 167 µM) in assay [17]; 64 µg/mL (≈ 167 µM) in [18]. Moreover, the figures for the MIC in [19], in assay [20] and in [21] were 2 µg/mL (≈ 5.22 µM), 64 µg/mL (≈ 167 µM) and 4 µg/mL (≈ 10.4 µM), respectively.
GENTAMICIN: the MIC in [1] was below 1 µg/mL; in [2], below 1 µg/mL; in assay [3] it was below 1 µg/mL; in [4], above 16 µg/mL; in assay [5], above 16 µg/mL; in assay [6] it was below 1 µg/mL. In addition, the MIC in [7] was above 16 µg/mL; in [8], above 16 µg/mL; in assay [9], below 1 µg/mL; in assay [10] it was above 16 µg/mL; in assay [11], above 16 µg/mL; in [12], below 1 µg/mL. Further, the MIC in [13] is 2 µg/mL; in [15], below 1 µg/mL; in [17] it was below 1 µg/mL; in assay [18] it was below 1 µg/mL; in assay [19], below 1 µg/mL; in assay [20] it was below 1 µg/mL. In [21], the MIC came to 2 µg/mL.

A word on the MIC: it is the lowest concentration that inhibits growth of the organism.
